The source made the active and inactive calls. No cut-off for these calls is given here.
Legend:
Human alphaherpesvirus 1 = assay: Antiviral activity against Herpes simplex virus 1 HF infected in human Hep2 cells assessed as inhibition of virus-induced cytopathogenicity measured at 4 days post-virus infection by Microtest 2 plate based microscopic analysis; assay type: functional, organism-based; conditions: HEp-2
In short: (§1)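 Cells pregrown in microplates in BME (double vitamins/amino acids, 5% FBS). Medium replaced with compound-containing medium plus virus giving 32 CCID50 per well. Seven concentrations, half-log steps from cytotoxic to noncytotoxic, in triplicate. Cell, virus and cytotoxicity controls run alongside. Incubated 37 °C; cpe reduction judged microscopically at 4 days. Virus rating (VR) derived from cpe inhibition and cytotoxicity.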

Human alphaherpesvirus 3 = assay: Antiviral activity against Varicella zoster virus Ellen infected in human WI-38 cells assessed as inhibition of virus-induced cytopathogenicity measured at 7 days post-virus infection by […] microscopic analysis; assay type: functional, organism-based
In short: (§2)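 Diploid human embryonic lung fibroblasts, 7-day-old monolayers in tubes, MEM plus 2% fetal bovine serum. Compound added in fresh medium (triplicate), then ~32 CCID50 virus per culture. Incubated 37 °C; medium replaced with fresh drug-containing medium at 48 h and again 48 h later. Cytotoxicity, virus and cell controls included. Cpe scored microscopically at day 7; virus rating (VR) calculated from cpe inhibition and drug cytotoxicity.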

Cytomegalovirus = assay: Antiviral activity against Cytomegalovirus AD 169 infected in human WI-38 cells assessed as inhibition of virus-induced cytopathogenicity measured at 7 days post-virus infection by […] microscopic analysis; assay type: functional, organism-based; in short: as §2
Human adenovirus 2 = assay: Antiviral activity against Human adenovirus 2 Adenoid-6 infected in human KB cells assessed as inhibition of virus-induced cytopathogenicity measured at 4 days post-virus infection by Microtest 2 plate based microscopic analysis; assay type: functional, organism-based; in short: as §1
[1] = test system: Respiratory syncytial virus; assay: Antiviral activity against Respiratory syncytial virus Long infected in human Hep2 cells assessed as inhibition of virus-induced cytopathogenicity measured at 4 days post-virus infection by Microtest 2 plate based microscopic analysis; assay type: functional, organism-based; conditions: HEp-2; in short: as §1
Human rhinovirus 1A = assay: Antiviral activity against Human rhinovirus 1A 2060 infected in human KB cells assessed as inhibition of virus-induced cytopathogenicity measured at 4 days post-virus infection by Microtest 2 plate based microscopic analysis; assay type: functional, organism-based
In short: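 Rhinovirus in KB cells under BME with 5% fetal bovine serum, challenged at 32 CCID50 per well alongside compound. Seven half-log concentrations spanning cytotoxic to noncytotoxic, triplicate. Cell, virus and drug-cytotoxicity controls included. Plates sealed, held at 33 °C. Cpe reduction examined microscopically after 4 days; virus rating (VR) computed from cpe inhibition and cytotoxicity.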

[2] = Virus rating for antiviral activity against Herpes simplex virus 1 HF infected in human Hep2 cells assessed as inhibition of virus-induced cytopathic effect taking into account cytotoxicity against human Hep2 cells

Row | Compound | inhibition (Human alphaherpesvirus 1) | inhibition (Human alphaherpesvirus 3) | inhibition (Cytomegalovirus) | inhibition (Human adenovirus 2) | inhibition [1] | inhibition (Human rhinovirus 1A) | virus rating [2]
1 | CSc1nc(N)c2nnn([C@H]3O[C@H](CO)[C@@H](O)[C@@H]3O)c2n1 | inactive | inactive | inactive | inactive | inactive | inactive | –
2 | COc1nc(N)c2ncn([C@H]3O[C@H](CO)[C@@H](O)[C@@H]3O)c2n1 | inactive | inactive | inactive | inactive | inactive | inactive | –
3 | NNc1nc(N)c2ncn([C@H]3O[C@H](CO)[C@@H](O)[C@@H]3O)c2n1 | inactive | inactive | inactive | inactive | inactive | inactive | –
4 | COc1nc(N)c2nnn([C@H]3O[C@H](CO)[C@@H](O)[C@@H]3O)c2n1 | inactive | inactive | inactive | inactive | inactive | inactive | –
5 | CSc1nc(N)c2ncn([C@H]3O[C@H](CO)[C@@H](O)[C@@H]3O)c2n1 | inactive | inactive | inactive | inactive | inactive | inactive | –
6 | [N-]=[N+]=Nc1nc(N)c2nnn([C@H]3O[C@H](CO)[C@@H](O)[C@@H]3O)c2n1 | inactive | inactive | inactive | inactive | inactive | inactive | –
7 | NNc1nc(N)c2nnn([C@H]3O[C@H](CO)[C@@H](O)[C@@H]3O)c2n1 | inactive | inactive | inactive | inactive | inactive | inactive | –
8 | Nc1ncnc2c1ncn2[C@H]1O[C@H](CO)[C@@H](O)[C@@H]1O | – | – | – | – | – | – | 0.6
9 | Nc1ncnc2c1nnn2[C@H]1O[C@H](CO)[C@@H](O)[C@@H]1O | – | – | – | – | – | – | 1
10 | CS(=O)(=O)c1nc(N)c2nnn([C@H]3O[C@H](CO)[C@@H](O)[C@@H]3O)c2n1 | inactive | inactive | inactive | inactive | inactive | inactive | –
